From ChEMBL document CHEMBL1153319, “Dancing of the second aromatic residue around the 6,8-diazabicyclo[3.2.2]nonane framework: influence on sigma receptor affinity and cytotoxicity” (J Med Chem, 2009) come the findings set out here.

The target of test [1] is Sigma non-opioid intracellular receptor 1 (Homo sapiens, UniProt Q99720). The test can be described thus: Binding affinity to sigma 1 receptor. Put shortly:
(§1)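 Guinea pig brain homogenate (about 75 µg protein) incubated with test compound, 2 nM [3H]-(+)-pentazocine (Kd 2.9 nM) in 50 mM Tris pH 7.4, 180 min at 37 °C. Nonspecific binding with 10 µM unlabeled (+)-pentazocine. Rapid filtration, water washes, solid scintillator counting. Ki by Cheng–Prusoff from six-concentration competition curves, triplicates, mean ± SEM of three experiments; single-point lines give inhibition at 1 µM.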

For the next test, the species on record is Rattus norvegicus. Description: Displacement of [3H]1,3-ditolylguanine from sigma 2 receptor in rat liver membrane by solid scintillation analysis at 1 uM. The class given is cell membranes. Background: Displacement assays read how much labelled ligand stays bound in the presence of the test substance.
In test [2] the target is Sigma non-opioid intracellular receptor 1 (Cavia porcellus) (UniProt Q60492). The test can be described thus: Displacement of [3H](+)-pentazocine from sigma 1 receptor in guinea pig brain membrane at 1 uM by scintillation analysis. The class given is cell membranes. Put shortly: as §1
Chain of Sigma non-opioid intracellular receptor 1 (Cavia porcellus) (Q60492 whole entry): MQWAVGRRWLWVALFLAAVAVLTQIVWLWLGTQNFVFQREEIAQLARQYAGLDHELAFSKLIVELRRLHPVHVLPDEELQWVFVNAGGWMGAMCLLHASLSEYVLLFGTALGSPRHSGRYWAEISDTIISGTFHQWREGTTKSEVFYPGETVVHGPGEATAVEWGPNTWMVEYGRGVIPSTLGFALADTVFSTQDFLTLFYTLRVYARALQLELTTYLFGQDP
In a further test the test system is 5637. The test can be described thus: Cytotoxicity against human 5637 cells after 96 hrs by crystal violet staining. The class given is functional, cell-based. The following applies: Homo sapiens, 5637, 96 h. Put shortly:
(§2)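 Human tumour lines from DSMZ given a 20 µM primary screen for 96 h at 37 °C. Those cutting growth >50% versus untreated controls were then tested at 5 serial dilutions (DMSO stocks) for 96 h. Remaining cell density read by crystal violet staining. IC50 from least-squares dose-response fit using concentrations giving T/C 10–90%.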

Test [3] in a line: Cytotoxicity against human LCLC-103H cells after 96 hrs by crystal violet staining. The format is functional, cell-based. Put shortly: as §2
The test system of another test is MCF7. Description: Cytotoxicity against human MCF7 cells after 96 hrs by crystal violet staining. The class given is functional, cell-based. The following applies: MCF7, 96 h. Put shortly: as §2
Another test relates to DAN-G. Description: Cytotoxicity against human DAN-G cells after 96 hrs by crystal violet staining. The class given is functional, cell-based. Put shortly: as §2
The test system of the next test is RT-4. Description: Cytotoxicity against human RT4 cells after 96 hrs by crystal violet staining. The class given is functional, cell-based. The following applies: RT-4, 96 h. Put shortly: as §2
The next test concerns A-427. Description: Cytotoxicity against human A427 cells after 96 hrs by crystal violet staining. The following applies: A-427, 96 h. The class given is functional, cell-based. Put shortly: as §2
Test [4] can be described thus: Displacement of [3H]1,3-ditolylguanine from sigma 2 receptor in rat liver membrane by solid scintillation analysis. The format is cell membranes.
Test [5] has as its target Sigma non-opioid intracellular receptor 1 (Cavia porcellus, UniProt Q60492). Description: Displacement of [3H](+)-pentazocine from sigma 1 receptor in guinea pig brain membrane by scintillation analysis. The class given is cell membranes.
Test [6] in a line: Selectivity for sigma 2 receptor in rat liver membrane over sigma 1 receptor in guinea pig brain membrane. The format is cell membranes.

Chain of Sigma non-opioid intracellular receptor 1 (Cavia porcellus, UniProt Q60492) (Q60492 whole entry): as above
Chain of Sigma non-opioid intracellular receptor 1 (Homo sapiens, UniProt Q99720) (Q99720 whole entry): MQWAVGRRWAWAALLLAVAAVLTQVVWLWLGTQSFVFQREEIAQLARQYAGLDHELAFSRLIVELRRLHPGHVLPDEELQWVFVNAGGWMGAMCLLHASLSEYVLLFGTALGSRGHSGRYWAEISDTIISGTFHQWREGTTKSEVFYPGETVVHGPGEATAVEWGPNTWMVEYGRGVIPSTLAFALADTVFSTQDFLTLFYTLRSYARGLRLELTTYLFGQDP

Consider `C=CCN1CC2[C@@H](O)CCC1CN2Cc1ccc(OC)cc1` (stereo partly specified), for which the Ki (in general, the dissociation constant of the complex between target and ligand, obtained from inhibition or displacement) in [1] is 2.24 µM.
Still for that read-out and setting: the result for `COc1ccc(CN2CC3CCC(=O)C2CN3Cc2ccccc2)cc1` (stereo unspecified) reads 0.053 µM.
As to `COc1ccc(CN2C[C@H]3C(c4ccccc4)CC(=O)[C@@H]2CN3Cc2ccccc2)cc1` (single isomer, unassigned; form 2), the Activity came out at 0% in the test filed under Rattus norvegicus and 14% in test [2].
Turning to `CCCN1CC2C(=O)C[C@@H](c3ccccc3)C1CN2Cc1ccc(OC)cc1` (stereo partly specified), the 50% inhibitory concentration (IC50) (in the test on 5637; in test [3]; with MCF7; in the test on DAN-G; in the test on RT-4; with A-427) was above 20 µM in each case. The Activity worked out at 11% in the test filed under Rattus norvegicus and 40% in [2].
As to `COc1ccc(CN2C[C@H]3C(c4ccccc4)CC(=O)[C@@H]2CN3Cc2ccccc2)cc1` (single isomer, unassigned; form 1), the Activity turned out to be 0% in the test listed under Rattus norvegicus and 25% in test [2].
For `C=CCN1C[C@H]2[C@@H](Oc3ccccc3)CC[C@@H]1CN2Cc1ccc(OC)cc1`, the half-inhibitory concentration (IC50) – broadly, the point on the concentration scale where inhibition reaches its midpoint – is 9.79 µM in the test on 5637; above 20 µM in [3]; 9.23 µM in the test with MCF7; 10.6 µM in the test on DAN-G; 17.9 µM with RT-4; 6.29 µM in the test with A-427. The compound also gave an Activity in [2] of 29%. The compound also came in with an inhibition constant Ki in test [4] of 0.862 µM.
In test [2], `C=CCN1C[C@H]2c3nc4ccccc4c(C)c3C[C@@H]1CN2Cc1ccc(OC)cc1` returned an Activity of 18%. The same compound registered an inhibition constant Ki in [4] of 57.2 µM.
In the case of `C=CCN1C[C@H]2c3[nH]c4ccc(OC)cc4c3C[C@@H]1CN2Cc1ccc(OC)cc1`, the concentration for half-maximal inhibition (IC50) in the test with 5637 is 16.1 µM; in test [3], above 20 µM; in the test on MCF7 it was above 20 µM; in the test with DAN-G it was above 20 µM; in the test with RT-4, above 20 µM; in the test on A-427, 15.4 µM. In addition, the Activity in the test listed under Rattus norvegicus was found to be 44%; in test [2], 37%.
For `C=CCN1CC2C(=O)CCC1CN2Cc1ccc(OC)cc1` (stereo unspecified), in [1], the inhibition constant (Ki) was found to be 1.6 µM.
Consider `CCCN1CC2C(=O)C[C@H](c3ccccc3)C1CN2Cc1ccc(OC)cc1` (stereo partly specified), for which the IC50 (in test [3]; with DAN-G; in the test with RT-4) was above 20 µM in each case. Moreover, the Activity in the test filed under Rattus norvegicus was found to be 10%; in [2], 3%.
Turning to `C=CCN1C[C@@H]2[C@H](Oc3ccccc3)CC[C@H]1CN2Cc1ccc(OC)cc1OC`, the IC50 in the test on 5637 was 11.7 µM; in test [3], above 20 µM; with MCF7, 9.11 µM; in the test with DAN-G it was 12.5 µM; with RT-4 it was 15.3 µM; with A-427, 7.09 µM. Moreover, the inhibitory constant (Ki) in [5] is 4.05 µM; in test [4] it was 0.469 µM. The compound also returned a fold change (FC) in test [6] of 5.
Turning to `COc1ccc(CN2C[C@@H]3[C@H](c4ccccc4)CC(=O)[C@H]2CN3Cc2ccccc2)cc1`, the IC50 with 5637 was 18.3 µM; in test [3], above 20 µM; with MCF7, 19.4 µM; in the test with DAN-G, 16.1 µM; with RT-4, 20.5 µM; with A-427, 10.3 µM. Besides, the Activity in the test filed under Rattus norvegicus came out at 0%; in test [2], 17%.
`C=CCN1C[C@H]2N(Cc3ccc(OC)cc3)C[C@@H]1CC[C@]21Cc2ccccc2CO1`: the Activity is 58% in the test listed under Rattus norvegicus and 36% in test [2].
As to `COc1ccc(CN2CCN(Cc3ccccc3)[C@@H](CO)C2)cc1`, the affinity in [1] corresponds to a Ki of 0.012 µM.
On to `C=CCN1C[C@H]2c3[nH]c4ccc(OC)cc4c3C[C@@H]1CN2Cc1ccc(OC)cc1OC`, for which the half-inhibitory concentration (IC50) turned out to be 16.6 µM with 5637; 8.57 µM in [3]; 11.4 µM in the test on MCF7; 7.12 µM in the test on DAN-G; 11.1 µM in the test on RT-4; 6.28 µM in the test with A-427. This compound also gave an Activity in test [2] of 0%. In test [4], this compound registered a Ki of 10.2 µM.
For the compound `C=CCN1C[C@H]2c3[nH]c4ccccc4c3C[C@@H]1CN2Cc1ccc(OC)cc1OC`, the half-inhibitory concentration (IC50) with 5637 amounted to 12.5 µM; in [3], 8.62 µM; in the test on MCF7, 5.04 µM; in the test on DAN-G, 5.99 µM; with RT-4, 7.97 µM; in the test on A-427, 6.41 µM. The compound also came in with an Activity in [2] of 11%. The affinity in test [4] corresponds to a Ki of 3.21 µM.
Regarding `C=CCN1C[C@@H]2c3[nH]c4ccc(OC)cc4c3C[C@H]1CN2Cc1ccc(OC)cc1`, the IC50 is 10.8 µM in the test on 5637; above 20 µM in test [3]; 25.5 µM in the test with MCF7; above 20 µM with DAN-G; above 20 µM in the test with RT-4; 13.2 µM in the test with A-427. Moreover, the inhibition constant (Ki) in [5] is 10.5 µM. In the test filed under Rattus norvegicus, this compound had an Activity of 0%.
As to `COc1ccc(CN2C[C@@H]3[C@@H](c4ccccc4)CC(=O)[C@H]2CN3Cc2ccccc2)cc1`, the half-inhibitory concentration (IC50) (in [3]; in the test with DAN-G) was above 20 µM each time. For the same compound, the Activity in the test filed under Rattus norvegicus was 0%; in [2] it was 8%.
Consider `C=CCN1C[C@H]2c3[nH]c4ccccc4c3C[C@@H]1CN2Cc1ccc(OC)cc1`, for which the half-inhibitory concentration (IC50) (in test [3]; with RT-4) was above 20 µM throughout. Moreover, the Activity in the test filed under Rattus norvegicus is 0%; in test [2], 7%.
Consider `C=CCN1C[C@H]2[C@@H](OCc3ccccc3)CC[C@@H]1CN2Cc1ccc(OC)cc1OC`, for which the half-inhibitory concentration (IC50) with 5637 came out at 7.66 µM; in [3], 8.67 µM; in the test with MCF7 it was 5.85 µM; in the test on DAN-G, 5.89 µM; in the test on RT-4, 5.87 µM; with A-427, 3.53 µM. The same compound yielded an Activity in test [2] of 13%. The Ki in test [4] turned out to be 2.81 µM.
With `C=CCN1C[C@@H]2c3[nH]c4ccccc4c3C[C@H]1CN2Cc1ccc(OC)cc1OC`, the half-maximal inhibitory concentration (IC50) (in test [3]; with RT-4) was above 20 µM in each case. In test [2], this compound returned an Activity of 13%. Besides, the affinity in [4] corresponds to a Ki of 3.35 µM.
Consider `C=CCN1C[C@@H]2c3nc4ccccc4c(C)c3C[C@H]1CN2Cc1ccc(OC)cc1`, for which the 50% inhibitory concentration (IC50) was 13.8 µM in the test on 5637; above 20 µM in test [3]; 18.5 µM with MCF7; 21.5 µM with DAN-G; above 20 µM with RT-4; 15.7 µM in the test on A-427. For the same compound, the Ki was 1.63 µM in test [5] and 5.61 µM in [4].
As for `C=CCN1C[C@H]2[C@@H](Oc3ccccc3)CC[C@@H]1CN2Cc1ccc(OC)cc1OC`, the concentration for half-maximal inhibition (IC50) is 15.2 µM in the test on 5637; above 20 µM in [3]; 9.09 µM with MCF7; 10.9 µM with DAN-G; 16.5 µM in the test on RT-4; 6.28 µM with A-427. Besides, the Activity in test [2] was 0%. Also, in [4], the Ki worked out at 5.88 µM.
For the compound `C=CCN1C[C@@H]2c3[nH]c4ccccc4c3C[C@H]1CN2Cc1ccc(OC)cc1`, the IC50 with 5637 is 11.2 µM; in test [3] it was 12.9 µM; with MCF7, 22.5 µM; in the test with DAN-G it was 7.7 µM; in the test on RT-4, 11.2 µM; in the test with A-427, 12.3 µM. The compound also gave an Activity in [2] of 44%. Further, affinity in test [4] was put at a Ki of 23.6 µM.
